Bioassay records (PubChem BioAssay)
SENP6 block: inhibitors of human SENP6 protease; AID 2599; Recombinant SENP6 catalytic domain, aminoluciferin luminescence; inhibition, % at 10 µM; actives 1.8% (n = 330,000);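 active = inhibition above about 50% at the single tested dose, limit read from the data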
SENP7 inh: inhibitors of human SENP7 protease | actives 1.5% (n = 330,000) | recombinant SENP7, Z-RLRGG-aminoluciferin luminescence, 40 min | AID 434973 | inhibition, % at 5 µM;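 active = inhibition above about 50% at the single test dose, limit read from the data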
SENP8 block-1: inhibitors of human SENP8 protease. Q96LD8. purified SENP8, Z-RLRGG-aminoluciferin cleavage, luminescence. inhibition, % at 10 µM. actives 1.2% (n = 330,000). AID 2540; in the data active = inhibition above about 50%
Target sequence (Q96LD8 whole entry, looked up): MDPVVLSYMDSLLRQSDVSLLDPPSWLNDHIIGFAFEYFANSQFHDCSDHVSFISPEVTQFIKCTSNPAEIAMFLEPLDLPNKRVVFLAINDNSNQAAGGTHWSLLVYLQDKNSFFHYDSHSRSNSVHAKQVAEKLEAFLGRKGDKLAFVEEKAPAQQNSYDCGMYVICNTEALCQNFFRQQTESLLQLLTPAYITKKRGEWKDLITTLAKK
HSP90 inh: inhibitors of HSP90 luciferase refolding in rabbit reticulocyte lysate. luciferase refolding luminescence, 3 h. inhibition, % at 5.6 µM. actives 0.91% (n = 290,000);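 active = inhibition above the screen-wide mean plus 3 SD, computed separately per campaign, cut at about 16% in these data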;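 note: inhibitors lower the luminescence because luciferase stays unfolded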
SENP1 FRET inh: inhibitors of human SENP1 SUMO protease catalytic domain | inhibition, % at 10 µM | Q9P0U3 | AID 624204 | recombinant SENP1 catalytic domain, CyPet-SUMO1-YPet FRET cleavage | actives 0.21% (n = 360,000);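 active = inhibition at least 30% at 10 µM, raw YFP signal under a set limit, fluorescence ratio 0.5 to 1.5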
Target sequence (Q9P0U3 419-644 limits assumed): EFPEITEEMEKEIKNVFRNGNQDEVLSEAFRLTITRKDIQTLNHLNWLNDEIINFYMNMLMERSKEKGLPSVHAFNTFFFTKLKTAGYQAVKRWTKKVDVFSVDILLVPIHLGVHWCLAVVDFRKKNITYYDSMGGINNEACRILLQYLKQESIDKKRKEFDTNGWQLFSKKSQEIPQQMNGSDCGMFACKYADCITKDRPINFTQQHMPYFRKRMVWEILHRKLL
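material = recombinant human SENP1 catalytic domain, His6-tagged | quantity = 20 pM enzyme | reagent = 25 nM SUMO1 FRET substrate | compound dosing = 10 µM single point, 0.5% DMSO | timing = 50 min enzyme reaction, room temperature, light-protected | detection = FRET, CFP and YFP emission | control set = no-enzyme low, enzyme-DMSO high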
SENP8 block-2: blocks human SENP8 cleavage of Nedd8 substrate; AID 602440; recombinant SENP8, Nedd8 substrate fluorescence; inhibition, % at 20 µM; actives 0.64% (n = 360,000); in the data active = inhibition mostly above about 40%, no sharp cut-off; inactive = mostly below about 27%
SENP8 conf: human SENP8 inhibition, confirmed; shares compounds with SENP7 inh; Recombinant SENP8, Z-RLRGG-aminoluciferin luminescence, 60 min; inhibition, % at 12.5 µM; actives 40% (n = 6,200); AID 488912;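 active = mean inhibition across replicates above about 50%, limit read from the data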
SENP6 confirm: human SENP6 inhibition, confirmed | recombinant SENP6, Z-RLRGG-aminoluciferin luminescence | inhibition, % at 12.5 µM | shares compounds with SENP7 inh | actives 58% (n = 6,200) | AID 488915
SENP7 confirm: human SENP7 inhibition, confirmed. AID 488917. actives 69% (n = 6,200). inhibition, % at 12.5 µM. recombinant SENP7, Z-RLRGG-aminoluciferin luminescence, 40 min. shares compounds with SENP7 inh
Casp3 select: selectivity test for SENP inhibitors: human caspase-3 inhibition; shares compounds with SENP7 inh; purified caspase-3, Z-DEVD-aminoluciferin luminescence, 60 min; inhibition, % at 12.5 µM; actives 60% (n = 6,200);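 active = mean inhibition above about 50%, limit read from the data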
Target sequence (P42574 28-227 limits assumed): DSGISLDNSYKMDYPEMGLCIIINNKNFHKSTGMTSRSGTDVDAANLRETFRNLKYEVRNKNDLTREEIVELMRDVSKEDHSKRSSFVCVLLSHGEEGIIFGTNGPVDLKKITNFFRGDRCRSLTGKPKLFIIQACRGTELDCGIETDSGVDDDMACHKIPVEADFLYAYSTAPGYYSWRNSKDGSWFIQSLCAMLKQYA
Luc interf: counter-screen for SENP inhibitors: luminescence interference; shares compounds with SENP7 inh; Pre-incubated SENP8/Z-RLRGG-aminoluciferin, luciferase luminescence interference; inhibition, % at 12.5 µM; actives 39% (n = 6,200); AID 488919;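 active = mean inhibition above about 50% when retested at one dose, limit read from the data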
Hits are given with their value; – = inactive; · = not tested or not shown. Hits are enriched below; roughly 2.9% of the tested compounds scored in any of these assays.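 Rule for the calls, unless noted: active = mean inhibition above about 50% in the one-dose retest (limit read from the data); inactive = the rest.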

SMILES	SENP6 block	SENP7 inh	SENP8 block-1	HSP90 inh	SENP1 FRET inh	SENP8 block-2	SENP8 conf	SENP6 confirm	SENP7 confirm	Casp3 select	Luc interf
CCn1c(COc2ccccc2OC)nc2ccccc21	–	–	–	–	–	–	·	·	·	·	·
Clc1ccccc1-c1nc(-c2ccc(Br)o2)no1	86	82	83	–	–	–	–	85	97	68	73
CC(C)C[C@@H]1COc2cccc(N3CCN(Cc4ccccc4F)CC3)c2S(=O)(=O)N1	·	·	·	·	–	–	·	·	·	·	·
CC(C)c1ccc(/C=C/C(=O)Nc2nncs2)cc1	84	90	73	–	–	–	–	54	82	63	–
C/C(=N\Nc1ccc([N+](=O)[O-])cc1)c1ccc(-n2nncc2C)cc1	–	–	–	–	–	–	·	·	·	·	·
O=C(CC1Nc2cccc3cccc(c23)NC1=O)Nc1ccccc1 (stereo not drawn)	87	53	–	–	–	–	–	–	–	–	–
CC(/C=N/N1CCN(c2ccccc2)CC1)=C\c1ccccc1	–	75	–	–	–	–	–	–	–	–	–
CCOC(=O)c1sc(=NC(=O)c2ccccc2)n(C)c1C	–	54	–	–	–	–	–	–	–	–	–
O=[N+]([O-])c1ccc2oc(-c3ccccc3)nc2c1	–	77	–	–	–	–	–	–	–	–	–
C[C@@H]1CN([C@@H](C)CO)C(=O)CCCn2cc(nn2)CO[C@H]1CN(C)S(=O)(=O)c1ccccc1F	·	·	·	·	–	–	·	·	·	·	·
CC(=O)c1sc(NC(=O)c2ccccc2)nc1-c1ccccc1	75	61	63	–	–	–	–	71	88	51	54
COc1ccc(NCC(=O)NN=C2CCS(=O)(=O)c3ccc(F)cc32)cc1	–	–	–	·	–	–	·	·	·	·	·
[O-][n+]1c(/C=C/c2ccccc2)ccc2ccccc21	77	68	–	–	–	–	92	92	100	91	89
O=C(COC(=O)c1cccnc1Cl)c1ccccc1	78.5	65.4	–	–	–	–	56.3	52.7	87.0	86.0	71.1
CCOC(=O)/C=C(\C)Sc1cc(=O)oc2ccccc12	–	–	–	–	–	–	·	·	·	·	·
O=C(N/N=C/c1ccc(Cl)cc1)c1n[nH]c2c1CCCC2	–	–	–	–	–	–	·	·	·	·	·
CCOC(=O)Oc1ccc(C(=O)OCCCN(C)C)cc1OC	–	–	–	–	–	–	·	·	·	·	·
O=C(NC(=S)Nc1cccnc1)c1cc2ccccc2o1	–	–	–	–	–	–	·	·	·	·	·
COc1cccc(NC(=O)N2CCCCCC2)c1	–	–	–	–	–	–	·	·	·	·	·
N#C/C(=C\c1ccc[nH]1)C(=O)N1CCCCC1	–	–	–	–	–	–	·	·	·	·	·
CCc1ccc(C(=O)COC(=O)c2cccnc2Cl)cc1	93.0	93.8	87.5	–	–	–	90.1	90.1	100.1	93.0	87.9
O=[N+]([O-])c1ccc(O)c(C=Nc2cccc3ccccc23)c1	58	–	61	–	–	–	–	–	–	–	–
N#C/C(=C\c1ccc(O)c(Br)c1)C(=O)N1CCCCC1	–	–	–	–	–	–	·	·	·	·	·
O=C(/C=C/Nc1ccccc1C(F)(F)F)c1ccco1	77	69	54	–	–	–	–	60	87	51	–
c1ccc(COC2COC3C(OCc4ccccc4)COC23)cc1 (stereo not drawn)	·	·	·	·	–	–	·	·	·	·	·
SMILES	SENP6 block	SENP7 inh	SENP8 block-1	HSP90 inh	SENP1 FRET inh	SENP8 block-2	SENP8 conf	SENP6 confirm	SENP7 confirm	Casp3 select	Luc interf
Cc1ccc(C(=O)COC(=O)c2cccc(NC(=O)c3ccc([N+](=O)[O-])cc3[N+](=O)[O-])c2)cc1	67	66	–	–	–	–	–	–	69	–	–
C/C(=N\Nc1ccccn1)c1ccc(S(=O)(=O)NCc2ccco2)cc1	–	–	–	–	–	–	·	·	·	·	·
NNc1nc(-c2ccccc2)cs1	–	–	–	–	–	–	·	·	·	·	·
Cc1cc(-c2ccc(C(C)C)c(S(=O)(=O)N3CCC(C)CC3)c2)on1	–	–	–	–	–	–	·	·	·	·	·
Cc1csc(Nc2ccc(C(=O)O)cc2)n1	–	–	–	–	–	–	·	·	·	·	·
COc1ccc(-c2csc(NC(=O)c3cccs3)c2C(=O)O)cc1OC	–	–	60	–	–	–	–	72	90	75	76
O=C(/C=C/c1ccc(O)cc1)c1ccc(NC2=C(N3CCCCC3)C(=O)c3ccccc3C2=O)cc1	76	–	67	–	–	–	64	85	77	95	84
Cc1ccccc1C(c1ncccc1C)N(C)C(=O)C1CCN(CCOc2ccc(Cl)cc2Cl)CC1 (stereo not drawn)	·	·	·	·	–	–	·	·	·	·	·
Cc1ccc(N=Cc2sc(O)c3ccccc23)cc1	68	76	86	–	–	–	90	92	100	74	–
CSc1ccccc1NC(=O)Nc1ccccc1	90	81	66	–	–	–	–	82	–	83	83
CCOc1ccc(NC(=O)N2CCC(c3nc4ccccc4o3)CC2)cc1	–	–	–	–	–	–	·	·	·	·	·
COc1ccccc1NS(=O)(=O)c1ccc(C)c(C(=O)NCC2(N(C)C)CCCCC2)c1	–	–	–	·	–	–	·	·	·	·	·
Cc1ccc(S(=O)(=O)Nc2ccc3c(c2)OCCO3)cc1	–	–	–	–	–	–	·	·	·	·	·
Oc1ccc(C=Nc2ccc(N3CCOCC3)cc2)c(O)c1	–	–	–	–	–	–	·	·	·	·	·
COc1ccc(-c2oc3c(c2C(=O)OCCCO)C(OCCO)CCC3)cc1 (stereo not drawn)	·	·	·	·	–	–	·	·	·	·	·
COc1ccc(N=Nc2ccc(CO)cc2)cc1	50.6	65.8	–	·	–	–	61.1	58.4	83.4	59.6	–
COc1cc2sc3cc(NCc4ccc(C)o4)ccc3c(=O)c2cc1OC	–	87	81	·	–	–	–	56	88	80	62
COc1ccc(/C(C)=N/NC(=O)c2cccc(S(=O)(=O)N3CCCC3)c2)c(O)c1	–	–	–	·	–	–	·	·	·	·	·
Cn1cccc1C(=O)Nc1nc(-c2ccccn2)cs1	74	62	–	–	–	–	76	76	93	84	78
COC(=O)c1ccc(COc2ccccc2/C=C/C(=O)c2ccc(OCC(=O)O)cc2)cc1	55	–	–	–	–	–	–	–	–	–	–
